Data on 28 molecules can be found in ChEMBL document CHEMBL4765243, “Discovery of Novel Bromophenol-Thiosemicarbazone Hybrids as Potent Selective Inhibitors of Poly(ADP-ribose) Polymerase-1 (PARP-1) for Use in Cancer” (J Med Chem, 2019).

Data set [1] deals with SK-OV-3. Description: Antiproliferative activity against human SK-OV-3 cells assessed as cell growth inhibition at 20 uM incubated for 48 hrs by MTT assay relative to control. The class given is functional. A general note: Tetrazolium dyes change colour on reduction, which living cells bring about.
For data set [2], the system named is Bel-7402. Description: Antiproliferative activity against human Bel-7402 cells assessed as cell growth inhibition at 20 uM incubated for 48 hrs by MTT assay relative to control. The class given is functional.
In data set [3] the test system is HepG2. Description: Antiproliferative activity against human HepG2 cells assessed as cell growth inhibition at 20 uM incubated for 48 hrs by MTT assay relative to control. Format: functional.
Data set [4] concerns Caco-2. Description: Antiproliferative activity against human Caco-2 cells assessed as cell growth inhibition at 20 uM incubated for 48 hrs by MTT assay relative to control. Format: functional.
Data set [5] can be described thus: Cytotoxicity against human HL7702 cells assessed as cell growth inhibition at 20 uM incubated for 48 hrs by MTT assay relative to control. The class given is cell-based. Conditions: HL7702 (L02) cells.
Data set [6] addresses Poly [ADP-ribose] polymerase 1 (Homo sapiens, UniProt P09874). The settings on record: dose 100.0 nM, time 30.0 min.
The subject of data set [7] is SK-OV-3. Description: Antiproliferative activity against human SK-OV-3 cells assessed as cell growth inhibition incubated for 48 hrs by MTT assay. The class given is functional, cell-based. Conditions: SK-OV-3, 48 h. The procedure, abridged: (§1)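 Cells seeded in 96-well plates and exposed to compounds for 48 h; viability read by MTT. Each experiment repeated three times. SK-OV-3 grown in McCOY's 5A, Bel-7402 and HL-7702 in RPMI-1640, HepG2 in DMEM, Caco-2 in MEM.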

Data set [8] concerns Bel-7402. Description: Antiproliferative activity against human Bel-7402 cells assessed as cell growth inhibition incubated for 48 hrs by MTT assay. The class given is functional, cell-based. The settings on record: Bel-7402, 48 h. The procedure, abridged:
as §1

The subject of data set [9] is HepG2. Description: Antiproliferative activity against human HepG2 cells assessed as cell growth inhibition incubated for 48 hrs by MTT assay. The class given is functional, cell-based. The settings on record: HepG2, 48 h. The procedure, abridged:
as §1

The subject of data set [10] is Caco-2. Description: Antiproliferative activity against human Caco-2 cells assessed as cell growth inhibition incubated for 48 hrs by MTT assay. The settings on record: Caco-2, 48 h. The class given is functional, cell-based. Summed up:
as §1

The test system of data set [11] is L02. Description: Cytotoxicity against human HL7702 cells assessed as cell growth inhibition incubated for 48 hrs by MTT assay. Format: cell-based. The settings on record: L02, 48 h. Summed up:
as §1

Sequence of Poly [ADP-ribose] polymerase 1 (P09874 whole entry): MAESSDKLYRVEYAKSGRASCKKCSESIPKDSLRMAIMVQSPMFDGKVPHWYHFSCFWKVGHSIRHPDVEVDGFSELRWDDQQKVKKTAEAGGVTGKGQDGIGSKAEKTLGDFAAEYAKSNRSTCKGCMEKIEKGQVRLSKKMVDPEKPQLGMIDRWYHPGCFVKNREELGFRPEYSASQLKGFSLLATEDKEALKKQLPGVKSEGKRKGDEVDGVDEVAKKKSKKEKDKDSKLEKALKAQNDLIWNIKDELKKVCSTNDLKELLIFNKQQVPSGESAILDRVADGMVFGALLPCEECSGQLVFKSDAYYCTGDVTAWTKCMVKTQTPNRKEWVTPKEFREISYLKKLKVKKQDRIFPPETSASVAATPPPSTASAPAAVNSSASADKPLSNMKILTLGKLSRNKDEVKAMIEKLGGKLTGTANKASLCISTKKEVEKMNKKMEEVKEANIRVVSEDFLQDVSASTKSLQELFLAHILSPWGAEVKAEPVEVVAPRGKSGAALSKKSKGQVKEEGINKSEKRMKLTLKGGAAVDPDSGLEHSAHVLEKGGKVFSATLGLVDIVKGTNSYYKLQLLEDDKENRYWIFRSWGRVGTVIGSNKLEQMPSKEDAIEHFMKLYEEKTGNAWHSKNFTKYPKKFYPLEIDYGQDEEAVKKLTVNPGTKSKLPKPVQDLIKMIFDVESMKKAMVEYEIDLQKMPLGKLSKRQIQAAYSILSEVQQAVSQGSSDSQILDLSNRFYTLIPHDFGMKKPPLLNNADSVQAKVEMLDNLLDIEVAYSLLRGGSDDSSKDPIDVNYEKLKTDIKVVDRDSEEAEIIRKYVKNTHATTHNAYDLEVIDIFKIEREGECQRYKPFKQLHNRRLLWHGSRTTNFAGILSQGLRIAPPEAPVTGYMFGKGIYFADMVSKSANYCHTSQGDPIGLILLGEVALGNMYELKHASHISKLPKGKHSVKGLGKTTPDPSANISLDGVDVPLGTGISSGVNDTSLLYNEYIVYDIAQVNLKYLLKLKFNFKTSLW

`Oc1ccc(/C=N/NC(=S)Nc2ccccc2)cc1O`: the inhibition at 20 µM was less than 0% in [1], 38.8% in [2], less than 0% in data set [3] and 78.2% in data set [4]. Further, the inhibition at 48 h, 20 µM in data set [5] was found to be 76.4%. For the same molecule, the inhibition in [6] was 40.7%.

On to `COc1ccc(/C=N/NC(N)=S)c(Br)c1O`, for which the inhibition at 20 µM in [1] was determined as 9.92%; in data set [2], 21.4%; in data set [3], 38.5%; in [4] it was 9.01%. The inhibition at 48 h, 20 µM in [5] came out at 31.8%. In data set [6], the inhibition was determined as 34.8%.

`COc1cc(/C=N/NC(N)=S)cc(Br)c1OC`: the inhibition at 20 µM in [1] is less than 0%; in data set [2] it was 17.6%; in data set [3], 61.1%; in data set [4], 18.9%. Further, the inhibition at 48 h, 20 µM in data set [5] came to 2.11%. The molecule also gave an inhibition in data set [6] of 23.2%.

For `COc1ccc(/C=N/NC(N)=S)cc1O`, the inhibition in data set [6] is 28.1%.

Turning to `COc1cc(/C=N/NC(N)=S)cc(Br)c1O`, the inhibition at 20 µM was 21.6% in [1], 32.3% in [2], 29.6% in data set [3] and 35.6% in data set [4]. For the same molecule, in [5], the inhibition at 48 h, 20 µM was less than 0%. The molecule also showed an inhibition in data set [6] of 42.9%.

As to `COc1cc(Br)c(/C=N/NC(N)=S)cc1OC`, the inhibition at 20 µM is 20.8% in data set [1], 18.3% in data set [2], 37.6% in [3] and 8.65% in data set [4]. For the same molecule, in data set [5], the inhibition at 48 h, 20 µM was found to be 42.5%. For the same molecule, the inhibition in data set [6] stood at 42.6%.

For `COc1ccc(/C=N/NC(=S)Nc2ccccc2)c(Br)c1O`, the inhibition at 20 µM worked out at 62.1% in data set [1], 36.4% in data set [2], 65.6% in [3] and 82.4% in [4]. Further, the inhibition at 48 h, 20 µM in data set [5] was found to be 46.9%. The molecule also displayed an inhibition in data set [6] of 42.9%.

As to `COc1cc(/C=N/NC(=S)Nc2ccc(Cl)cc2)c(Br)c(Br)c1OC`, the inhibition at 20 µM is 81.2% in data set [1], 51.5% in data set [2], 62.7% in [3] and 44.8% in data set [4]. Moreover, the inhibition at 48 h, 20 µM in data set [5] was 85.5%. Also, the IC50 amounted to 15.3 µM in [7]; 13.9 µM in data set [8]; 13.4 µM in data set [9]; 10.1 µM in data set [10]; 3.5 µM in data set [11]. Besides, in data set [6], the inhibition is 38.2%.

Turning to `COc1cc(/C=N/NC(=S)Nc2ccccc2)c(Br)c(Br)c1O`, the inhibition at 20 µM in data set [1] was found to be 65.5%; in [2], 39.5%; in data set [3], 57.1%; in data set [4], 34.9%. For the same molecule, the inhibition at 48 h, 20 µM in [5] came out at 27.8%. This molecule also returned an inhibition in data set [6] of 12.5%.

For `NC(=S)N/N=C/c1cc(O)c(O)c(Br)c1`, the inhibition at 20 µM in data set [1] is less than 0%; in [2] it was less than 0%; in data set [3] it was less than 0%; in [4] it was 47.9%. The inhibition at 48 h, 20 µM in data set [5] is 54.8%. In data set [6], this molecule returned an inhibition of 30.2%.

With `COc1cc(/C=N/NC(=S)Nc2ccccc2)cc(Br)c1OC`, the inhibition at 20 µM in [1] was determined as 55.5%; in data set [2], 75.2%; in [3] it was 40%; in data set [4], 67.1%. Moreover, the inhibition at 48 h, 20 µM in data set [5] came to 72.1%. This molecule showed an inhibition in [6] of 18.2%.

For `COc1cc(/C=N/NC(=S)NCCCN2CCOCC2)cc(Br)c1OC`, the inhibition at 20 µM was determined as 37.7% in data set [1], 39.4% in [2], 35.2% in data set [3] and 36.9% in data set [4]. The inhibition at 48 h, 20 µM in [5] amounted to 24.7%. In addition, the inhibition in [6] turned out to be 33%.

In the case of `COc1cc(/C=N/NC(=S)Nc2ccc(F)cc2)c(Br)c(Br)c1OC`, the inhibition at 20 µM in data set [1] was 66.3%; in data set [2], 54.6%; in data set [3], 60.5%; in data set [4], 24.5%. Further, the inhibition at 48 h, 20 µM in data set [5] stood at 85.1%. For the same molecule, in [6], the inhibition was 46.6%.

As to `Oc1cc(/C=N/NC(=S)Nc2ccccc2)c(Br)c(Br)c1O`, the inhibition at 20 µM came to 54.6% in data set [1], 73.1% in data set [2], 72.9% in data set [3] and 76.4% in data set [4]. Besides, the inhibition at 48 h, 20 µM in data set [5] worked out at 94.5%. Further, the IC50 in data set [7] came to 5.12 µM; in data set [8], 12.3 µM; in [9], 7.08 µM; in [10] it was 9.34 µM; in data set [11], 5.65 µM. The molecule also displayed an inhibition in [6] of 45.9%.

`CNC(=S)N/N=C/c1cc(OC)c(OC)c(Br)c1Br`: the inhibition at 20 µM in [1] was 18.3%; in [2] it was 3.9%; in data set [3], 38.9%; in data set [4], less than 0%. For the same molecule, the inhibition at 48 h, 20 µM in data set [5] came to 63.4%. This molecule yielded an inhibition in [6] of 32.2%.

For `Oc1cc(/C=N/NC(=S)Nc2ccccc2)cc(Br)c1O`, the inhibition at 20 µM in data set [1] was 76.2%; in data set [2], 63.5%; in data set [3] it was 67.9%; in data set [4], 72%. In [5], the inhibition at 48 h, 20 µM is 86.4%. Also, the IC50 turned out to be 14 µM in data set [7]; 13.1 µM in data set [8]; 9.29 µM in data set [9]; 22.7 µM in data set [10]; 13.4 µM in data set [11]. The same molecule returned an inhibition in data set [6] of 28%.

As to `COc1ccc(/C=N/NC(=S)Nc2ccccc2)cc1O`, the inhibition at 20 µM came to 41.4% in data set [1], 32.2% in data set [2], 38% in data set [3] and 71.4% in data set [4]. In [5], the inhibition at 48 h, 20 µM worked out at 41.4%. The inhibition in data set [6] came out at 37.5%.

Regarding `COc1cc(/C=N/NC(=S)Nc2ccccc2)ccc1O`, the inhibition at 20 µM in data set [1] was 45.3%; in data set [2], 41%; in data set [3], 58.4%; in data set [4], 75.1%. Also, the inhibition at 48 h, 20 µM in [5] stood at 9.28%. Further, the inhibition in [6] stood at 20.6%.

In the case of `COc1cc(/C=N/NC(=S)Nc2ccc(Oc3ccccc3)cc2)cc(Br)c1OC`, the inhibition at 20 µM in data set [1] was 32.3%; in data set [2], 33.8%; in data set [3] it was less than 0%; in data set [4] it was 76.3%. Besides, in data set [5], the inhibition at 48 h, 20 µM was 75.9%. In data set [6], this molecule had an inhibition of 27.7%.

For the molecule `COc1cc(/C=N/NC(=S)Nc2ccccc2)cc(Br)c1O`, the inhibition at 20 µM was 56% in data set [1], 25.3% in data set [2], 62% in [3] and 62.9% in data set [4]. Besides, in data set [5], the inhibition at 48 h, 20 µM is 40.7%. Moreover, in data set [6], the inhibition was 35.5%.

For `CNC(=S)N/N=C/c1cc(Br)c(OC)c(OC)c1`, the inhibition at 20 µM was 32.9% in data set [1], 29.6% in data set [2], 57.2% in [3] and 43.8% in data set [4]. Moreover, in data set [5], the inhibition at 48 h, 20 µM came out at 44.3%. In addition, in data set [6], the inhibition was determined as 44.1%.

On to `COc1cc(/C=N/NC(=S)Nc2cccc(C(F)(F)F)c2)cc(Br)c1OC`, for which the inhibition at 20 µM in [1] was determined as 63.3%; in [2], 26%; in data set [3], 36.4%; in data set [4], 21%. Further, in [5], the inhibition at 48 h, 20 µM worked out at 58.6%. In data set [6], this molecule yielded an inhibition of 38.3%.

For the molecule `COc1cc(/C=N/NC(=S)Nc2ccc(Oc3ccccc3)cc2)c(Br)c(Br)c1OC`, the inhibition at 20 µM in [1] was 15%; in data set [2] it was less than 0%; in data set [3] it was less than 0%; in [4] it was less than 0%. For the same molecule, the inhibition at 48 h, 20 µM in data set [5] was less than 0%. Besides, in [6], the inhibition is 23.7%.

As to `COc1cc(/C=N/NC(=S)Nc2cccc(C(F)(F)F)c2)c(Br)c(Br)c1OC`, the inhibition at 20 µM in data set [1] was less than 0%; in data set [2], 12.7%; in [3], 43.2%; in data set [4], 6.4%. Also, the inhibition at 48 h, 20 µM in [5] stood at 71.1%. In addition, in data set [6], the inhibition was determined as 23%.

`COc1cc(/C=N/NC(=S)Nc2ccc(Cl)cc2)cc(Br)c1OC`: the inhibition at 20 µM was found to be 41.5% in data set [1], 55.7% in [2], 46.6% in data set [3] and 55.4% in data set [4]. Further, the inhibition at 48 h, 20 µM in data set [5] is 42.9%. The inhibition in data set [6] is 32.2%.

`COc1cc(/C=N/NC(N)=S)ccc1O`: the inhibition in data set [6] was 28%.

For `COc1cc(/C=N/NC(=S)Nc2ccc(F)cc2)cc(Br)c1OC`, the inhibition at 20 µM is 42.4% in [1], 48.2% in [2], 32.3% in data set [3] and 49.1% in data set [4]. In addition, the inhibition at 48 h, 20 µM in data set [5] turned out to be 68.6%. The inhibition in [6] is 38.1%.

Turning to `COc1cc(Br)c(/C=N/NC(=S)Nc2ccccc2)cc1OC`, the inhibition at 20 µM is 41.3% in data set [1], 19.3% in data set [2], 67% in [3] and 25.7% in [4]. Further, the inhibition at 48 h, 20 µM in data set [5] is 78.7%. In addition, the inhibition in [6] amounted to 37%.

As usually defined, the inhibition is the drop in the measured response relative to a control, in per cent. As usually defined, the IC50 is the concentration needed to halve the response being measured.
